Experiments:
Mus musculus [1] = test: Compound( 5 mg/kg) was tested for antinociceptive responses induced in hot plate test in mice after an iv dose of acetorphan 10 mg/kg.; format: functional
In short: (§1)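 Male Swiss mice (20–22 g); agents given iv under disulfide form together with acetorphan 10 mg/kg, in ethanol 10%/cremophor EL 10%/water 80% at 0.1 mL per 10 g; vehicle-injected controls. Jump latency read on hot plate at 55 ± 0.5 °C 15 min after injection, cut-off 240 s. % analgesia = (test − control latency)/(cut-off − control latency) × 100; ANOVA then Dunnett's t test.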

Mus musculus [2] = test: Compound (10 mg/kg) was tested for antinociceptive responses induced in hot plate test in mice after an iv dose of acetorphan 10 mg/kg.; format: functional; in short: as §1
Mus musculus [3] = test: Compound (20 mg/kg) was tested for antinociceptive responses induced in hot plate test in mice after an iv dose of acetorphan 10 mg/kg.; format: functional; in short: as §1
Aminopeptidase N [4] = molecular target: T1, Aminopeptidase N (Sus scrofa, UniProt P15145); test: Inhibition of [3H]Leu-enkephalin binding to Aminopeptidase N from hog kidney
T1 sequence (P15145 whole entry): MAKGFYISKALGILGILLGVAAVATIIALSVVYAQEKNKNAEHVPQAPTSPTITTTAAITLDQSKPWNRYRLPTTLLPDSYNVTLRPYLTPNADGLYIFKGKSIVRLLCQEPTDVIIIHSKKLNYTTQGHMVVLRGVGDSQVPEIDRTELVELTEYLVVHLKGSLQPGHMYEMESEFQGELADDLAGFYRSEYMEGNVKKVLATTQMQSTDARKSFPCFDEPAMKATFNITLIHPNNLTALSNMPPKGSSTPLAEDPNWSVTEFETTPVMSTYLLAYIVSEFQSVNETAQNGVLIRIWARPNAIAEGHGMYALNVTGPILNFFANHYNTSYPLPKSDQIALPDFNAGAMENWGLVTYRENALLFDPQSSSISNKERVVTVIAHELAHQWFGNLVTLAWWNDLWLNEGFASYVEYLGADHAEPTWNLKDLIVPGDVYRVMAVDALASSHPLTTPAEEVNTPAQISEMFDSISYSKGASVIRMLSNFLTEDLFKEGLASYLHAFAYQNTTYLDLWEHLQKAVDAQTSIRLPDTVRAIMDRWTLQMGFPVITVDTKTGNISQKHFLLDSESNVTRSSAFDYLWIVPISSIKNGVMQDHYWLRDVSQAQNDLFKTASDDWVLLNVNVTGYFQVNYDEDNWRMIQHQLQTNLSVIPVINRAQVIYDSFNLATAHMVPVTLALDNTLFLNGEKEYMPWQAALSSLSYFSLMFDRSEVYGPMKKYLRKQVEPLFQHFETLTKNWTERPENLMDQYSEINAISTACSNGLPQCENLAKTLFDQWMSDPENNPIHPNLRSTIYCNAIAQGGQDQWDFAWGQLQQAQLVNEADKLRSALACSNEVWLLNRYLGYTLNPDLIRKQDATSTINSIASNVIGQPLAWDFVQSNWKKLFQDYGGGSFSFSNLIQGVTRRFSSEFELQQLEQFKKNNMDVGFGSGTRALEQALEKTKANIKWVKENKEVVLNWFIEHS
In short: (§2)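 Hog kidney APN preincubated 15 min at 25 °C with rising inhibitor concentrations in 50 mM Tris-HCl pH 7.4; thiols supplied as disulfides reduced in situ with 100 equiv DTT. [3H]Tyr1-Leu5-enkephalin added at 10 nM final (Km 50 μM); reaction stopped after 15 min with HCl. Released [3H]Tyr separated on polystyrene beads; IC50 determined.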

Mus musculus [5] = test: Compound (40 mg/kg) was tested for antinociceptive responses induced in hot plate test in mice after an iv dose of acetorphan 10 mg/kg.; format: functional; in short: as §1
Mus musculus [6] = test: Compound( 5 mg/kg) was tested for antinociceptive responses induced in hot plate test in mice(% analgesia) after an iv dose of acetorphan 10 mg/kg.; format: functional
In short: (§3)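 Male Swiss mice (20–22 g) given compound as disulfide form iv, coadministered with acetorphan 10 mg/kg, in ethanol (10%)/cremophor EL (10%)/water (80%) vehicle, 0.1 mL per 10 g; controls got vehicle. Hot plate at 55 ± 0.5 °C 15 min later; jump latency recorded, cut-off 240 s. % analgesia = (test − control latency)/(cut-off − control latency) × 100; ANOVA then Dunnett's t test.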

Mus musculus [7] = test: Compound( 10 mg/kg) was tested for antinociceptive responses induced in hot plate test in mice after an iv dose of acetorphan 10 mg/kg.; format: functional; in short: as §3
Mus musculus [8] = test: Compound( 20 mg/kg) was tested for antinociceptive responses induced in hot plate test in mice after an iv dose of acetorphan 10 mg/kg.; format: functional; in short: as §3
Aminopeptidase N [9] = molecular target: T1, Aminopeptidase N; test: Compound was tested for inhibitory potency against aminopeptidase N from hog kidney, using [3H]Leu-enkephalin as substrate; in short: as §2

| Structure (SMILES) | Jump latency time (Mus musculus [3]) [s] | IC50 (Aminopeptidase N [4]) [nM] | Jump latency time (Mus musculus [5]) [s] | also measured |
| --- | --- | --- | --- | --- |
| CSCCC(N)CS (centres undefined) | 240 | – | – | Jump latency time (Mus musculus [1]): 200.8 s; Jump latency time (Mus musculus [2]): 225.4 s |
| NC(CS)Cc1ccc2ccccc2c1 (centres undefined) | 106.6 | 130 | 132.8 | – |
| CC(C)CC(N)CS (centres undefined) | 225.6 | 22 | 240 | – |
| NC(CS)Cc1ccccc1 (centres undefined) | – | – | – | ED50 (Mus musculus [6]): 12 mg/kg; Jump latency time (Mus musculus [7]): 147.9 s; Jump latency time (Mus musculus [8]): 204.2 s; Jump latency time (Mus musculus [1]): 90 s |
| C[S+]([O-])CCC(N)CS (centres undefined) | 240 | – | – | Jump latency time (Mus musculus [1]): 216.9 s; Jump latency time (Mus musculus [2]): 236 s |
| SCC(Cc1ccccc1)NCc1ccccc1 (centres undefined) | – | 160000 | – | – |
| NC(CC(=O)O)Cc1ccccc1 (centres undefined) | – | – | – | IC50 (Aminopeptidase N [9]): 800000 nM |
| CC(C)(C)SCC(N)CS (centres undefined) | – | 40 | – | – |
| CNC(CS)CC(C)C (centres undefined) | – | 4000 | – | – |
| NC(CS)Cc1ccc(O)cc1 (centres undefined) | 119 | – | 166.4 | IC50 (Aminopeptidase N [9]): 45 nM; Jump latency time (Mus musculus [1]): 112.9 s |
| NC(CS)CC1CCCCC1 (centres undefined) | – | – | – | IC50 (Aminopeptidase N [9]): 45 nM |
| NC(CSCc1ccccc1)Cc1ccccc1 (centres undefined) | – | 80000 | – | – |
| NC(CS)CSCc1ccccc1 (centres undefined) | 232.2 | 90 | 233.6 | – |
| NC(CS)c1ccccc1 (centres undefined) | – | – | – | IC50 (Aminopeptidase N [9]): 25 nM |
| NC(CS)COCc1ccccc1 (centres undefined) | 166.5 | 56 | 229.4 | – |
| NC(Cc1ccccc1)CP(=O)(O)O (centres undefined) | – | 500000 | – | – |

Reference: ChEMBL document CHEMBL1125423, “Potent and systemically active aminopeptidase N inhibitors designed from active-site investigation” (J Med Chem, 1992)
